Experimental data as given in ChEMBL document CHEMBL1955770, “Inhibition of S/G2 phase CDK4 reduces mitotic fidelity” (J Biol Chem, 2006).

What was measured:
[1] = target: BMP-2-inducible protein kinase (Homo sapiens) (UniProt Q9NSY1); assay: Inhibition of BIKE at 1 uM
Procedure, shortened: (§1)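 Competition binding screen across a kinase panel with compound at 1 μM. Read-out is % competition. Kinases not hit at this concentration were scored '<50'. No Kd was determined for hits.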

[2] = target: Vascular endothelial growth factor receptor 2 (Homo sapiens) (UniProt P35968); assay: Inhibition of VEGFR2 at 1 uM
[3] = target: Ribosomal protein S6 kinase alpha-2 (Homo sapiens) (UniProt Q15349); assay: Inhibition of RPS6KA2 Kin.Dom. 1 at 1 uM
[4] = target: Mast/stem cell growth factor receptor Kit (Homo sapiens) (UniProt P10721); assay: Inhibition of KIT at 1 uM
[5] = target: Serine/threonine-protein kinase PAK 5 (Homo sapiens) (UniProt Q9P286); assay: Inhibition of PAK7/PAK5 at 1 uM
[6] = target: Serine/threonine-protein kinase B-raf (Homo sapiens) (UniProt P15056); assay: Inhibition of BRAF at 1 uM; procedure, shortened: as §1
[7] = target: Angiopoietin-1 receptor (Homo sapiens) (UniProt Q02763); assay: Inhibition of TIE2 at 1 uM
[8] = target: Serine/threonine-protein kinase 10 (Homo sapiens) (UniProt O94804); assay: Inhibition of STK10 at 1 uM
[9] = target: Ephrin type-A receptor 5 (Homo sapiens) (UniProt P54756); assay: Inhibition of EPHA5 at 1 uM
[10] = target: Vascular endothelial growth factor receptor 3 (Homo sapiens) (UniProt P35916); assay: Inhibition of FLT4 at 1 uM
[11] = target: Calcium/calmodulin-dependent protein kinase type II subunit gamma (Homo sapiens) (UniProt Q13555); assay: Inhibition of CAMK2G at 1 uM
Procedure, shortened: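 Competition binding screen against a kinase panel, compound tested at a single concentration of 1 μM. Read-out is % competition, where higher scores mark stronger hits. Kinases not hit in the primary screen are reported as '<50'. No Kd values were determined.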

[12] = target: Death-associated protein kinase 3 (Homo sapiens) (UniProt O43293); assay: Inhibition of DAPK3 at 1 uM
[13] = target: TRAF2 and NCK-interacting protein kinase (Homo sapiens) (UniProt Q9UKE5); assay: Inhibition of TNIK at 1 uM
[14] = target: Ephrin type-A receptor 3 (Homo sapiens) (UniProt P29320); assay: Inhibition of EPHA3 at 1 uM
[15] = target: Ephrin type-A receptor 7 (Homo sapiens) (UniProt Q15375); assay: Inhibition of EPHA7 at 1 uM
[16] = target: 5'-AMP-activated protein kinase catalytic subunit alpha-1 (Homo sapiens) (UniProt Q13131); assay: Inhibition of AMPK-alpha1 at 1 uM; procedure, shortened: as §1
[17] = target: Leukocyte tyrosine kinase receptor (Homo sapiens) (UniProt P29376); assay: Inhibition of LTK at 1 uM
[18] = target: Casein kinase II subunit alpha (Homo sapiens) (UniProt P68400); assay: Inhibition of CSNK2A1 at 1 uM
[19] = target: Protein-tyrosine kinase 2-beta (Homo sapiens) (UniProt Q14289); assay: Inhibition of PTK2B at 1 uM
[20] = target: Epidermal growth factor receptor (Homo sapiens) (UniProt P00533); assay: Inhibition of EGFR at 1 uM
[21] = target: Proto-oncogene tyrosine-protein kinase ROS (Homo sapiens) (UniProt P08922); assay: Inhibition of ROS1 at 1 uM
Insulin receptor = Insulin receptor (Homo sapiens, UniProt P06213); assay: Inhibition of INSR at 1 uM
[22] = target: Serine/threonine-protein kinase Nek9 (Homo sapiens) (UniProt Q8TD19); assay: Inhibition of NEK9 at 1 uM
[23] = target: Receptor tyrosine-protein kinase erbB-2 (Homo sapiens) (UniProt P04626); assay: Inhibition of ERBB2 at 1 uM
[24] = target: Ephrin type-B receptor 4 (Homo sapiens) (UniProt P54760); assay: Inhibition of EPHB4 at 1 uM
[25] = target: Tyrosine-protein kinase Fyn (Homo sapiens) (UniProt P06241); assay: Inhibition of FYN at 1 uM
[26] = target: Tyrosine-protein kinase Lyn (Homo sapiens) (UniProt P07948); assay: Inhibition of LYN at 1 uM
[27] = target: Dual specificity protein kinase CLK2 (Homo sapiens) (UniProt P49760); assay: Inhibition of CLK2 at 1 uM
[28] = target: Serine/threonine-protein kinase Nek6 (Homo sapiens) (UniProt Q9HC98); assay: Inhibition of NEK6 at 1 uM
[29] = target: Calcium/calmodulin-dependent protein kinase kinase 1 (Homo sapiens) (UniProt Q8N5S9); assay: Inhibition of CAMKK1 at 1 uM
[30] = target: Serine/threonine-protein kinase 17B (Homo sapiens) (UniProt O94768); assay: Inhibition of STK17B at 1 uM
[31] = target: Platelet-derived growth factor receptor alpha (Homo sapiens) (UniProt P16234); assay: Inhibition of PDGFRA at 1 uM
[32] = target: Fibroblast growth factor receptor 1 (Homo sapiens) (UniProt P11362); assay: Inhibition of FGFR1 at 1 uM
[33] = target: RAC-alpha serine/threonine-protein kinase (Homo sapiens) (UniProt P31749); assay: Inhibition of AKT1 at 1 uM; procedure, shortened: as §1
[34] = target: Calcium/calmodulin-dependent protein kinase kinase 2 (Homo sapiens) (UniProt Q96RR4); assay: Inhibition of CAMKK2 at 1 uM
[35] = target: Death-associated protein kinase 2 (Homo sapiens) (UniProt Q9UIK4); assay: Inhibition of DAPK2 at 1 uM
[36] = target: Mitogen-activated protein kinase 1 (Homo sapiens) (UniProt P28482); assay: Inhibition of ERK2 at 1 uM
[37] = target: Tyrosine-protein kinase JAK2 (Homo sapiens) (UniProt O60674); assay: Inhibition of JAK2(Kin.Dom.2) at 1 uM
[38] = target: Dual specificity protein kinase CLK3 (Homo sapiens) (UniProt P49761); assay: Inhibition of CLK3 at 1 uM
[39] = target: Ribosomal protein S6 kinase alpha-3 (Homo sapiens) (UniProt P51812); assay: Inhibition of RPS6KA3 Kin.Dom.1 at 1 uM
[40] = target: Tyrosine-protein kinase Lck (Homo sapiens, UniProt P06239); assay: Inhibition of LCK at 1 uM
HCT-116 = assay: Cell cycle arrest in Rb-competent human HCT116 cells assessed as reduction in S phase after 24 hrs using BrdUrd staining by FACS analysis; format: functional, cell-based; settings: HCT-116, 24 h
Procedure, shortened: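 Asynchronous HCT-116 cells treated 24 h with increasing inhibitor doses, then given a 30-min BrdUrd pulse before harvest. Percentage of BrdUrd-positive cells measured by FACS; IC50 taken as the dose reducing S phase to 50% of control.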

[41] = target: Serine/threonine-protein kinase 16 (Homo sapiens) (UniProt O75716); assay: Inhibition of STK16 at 1 uM

Sequence of Vascular endothelial growth factor receptor 3 (Homo sapiens) (P35916 whole entry): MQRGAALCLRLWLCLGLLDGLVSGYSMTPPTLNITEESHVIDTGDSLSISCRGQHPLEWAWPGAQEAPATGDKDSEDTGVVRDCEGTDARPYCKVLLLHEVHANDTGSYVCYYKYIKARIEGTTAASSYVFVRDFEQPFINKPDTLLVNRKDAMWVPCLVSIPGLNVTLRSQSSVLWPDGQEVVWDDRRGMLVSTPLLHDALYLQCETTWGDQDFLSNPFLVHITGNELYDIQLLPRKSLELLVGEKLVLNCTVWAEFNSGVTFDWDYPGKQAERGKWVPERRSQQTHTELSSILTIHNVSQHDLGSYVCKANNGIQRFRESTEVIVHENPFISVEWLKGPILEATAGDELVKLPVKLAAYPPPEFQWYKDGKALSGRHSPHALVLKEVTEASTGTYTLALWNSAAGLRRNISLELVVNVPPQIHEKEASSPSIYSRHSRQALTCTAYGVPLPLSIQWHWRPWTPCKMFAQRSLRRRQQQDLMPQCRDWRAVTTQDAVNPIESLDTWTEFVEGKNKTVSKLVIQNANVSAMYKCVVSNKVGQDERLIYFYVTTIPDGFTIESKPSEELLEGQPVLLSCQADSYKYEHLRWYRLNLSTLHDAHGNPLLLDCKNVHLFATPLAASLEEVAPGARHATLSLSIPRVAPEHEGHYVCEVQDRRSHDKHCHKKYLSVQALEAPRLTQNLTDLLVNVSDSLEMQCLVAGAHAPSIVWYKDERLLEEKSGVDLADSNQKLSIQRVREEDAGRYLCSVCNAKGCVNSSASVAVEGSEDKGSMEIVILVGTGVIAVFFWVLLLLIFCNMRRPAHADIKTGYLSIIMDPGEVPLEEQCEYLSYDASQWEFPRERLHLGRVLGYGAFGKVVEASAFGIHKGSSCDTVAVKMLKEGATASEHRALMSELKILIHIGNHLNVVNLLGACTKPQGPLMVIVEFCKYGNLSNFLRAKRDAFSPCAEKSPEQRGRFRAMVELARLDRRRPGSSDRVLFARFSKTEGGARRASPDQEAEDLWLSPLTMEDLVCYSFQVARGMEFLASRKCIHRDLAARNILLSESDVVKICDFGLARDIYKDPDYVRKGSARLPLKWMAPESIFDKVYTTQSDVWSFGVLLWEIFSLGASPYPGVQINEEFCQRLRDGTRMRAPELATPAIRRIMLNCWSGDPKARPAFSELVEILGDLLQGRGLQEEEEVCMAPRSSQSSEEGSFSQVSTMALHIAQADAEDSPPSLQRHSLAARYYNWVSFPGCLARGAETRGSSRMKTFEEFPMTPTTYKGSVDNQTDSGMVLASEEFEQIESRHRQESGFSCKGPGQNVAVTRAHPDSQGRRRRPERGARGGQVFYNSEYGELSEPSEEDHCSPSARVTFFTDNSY
Sequence of Tyrosine-protein kinase Lck (P06239 2-509 limits assumed): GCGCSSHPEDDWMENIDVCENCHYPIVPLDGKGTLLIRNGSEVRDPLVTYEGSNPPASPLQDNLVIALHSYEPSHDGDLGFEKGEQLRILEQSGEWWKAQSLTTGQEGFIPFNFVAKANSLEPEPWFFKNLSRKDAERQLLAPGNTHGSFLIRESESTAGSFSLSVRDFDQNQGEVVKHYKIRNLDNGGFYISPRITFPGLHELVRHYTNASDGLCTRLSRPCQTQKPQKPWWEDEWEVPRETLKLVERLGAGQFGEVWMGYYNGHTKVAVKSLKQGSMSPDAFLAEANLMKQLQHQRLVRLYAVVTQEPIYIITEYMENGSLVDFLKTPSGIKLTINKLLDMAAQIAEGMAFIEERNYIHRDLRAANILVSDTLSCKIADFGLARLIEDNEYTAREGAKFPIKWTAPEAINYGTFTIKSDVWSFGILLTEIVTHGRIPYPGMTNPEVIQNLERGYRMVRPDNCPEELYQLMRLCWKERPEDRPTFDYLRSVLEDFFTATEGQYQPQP
Sequence of RAC-alpha serine/threonine-protein kinase (Homo sapiens) (P31749 whole entry): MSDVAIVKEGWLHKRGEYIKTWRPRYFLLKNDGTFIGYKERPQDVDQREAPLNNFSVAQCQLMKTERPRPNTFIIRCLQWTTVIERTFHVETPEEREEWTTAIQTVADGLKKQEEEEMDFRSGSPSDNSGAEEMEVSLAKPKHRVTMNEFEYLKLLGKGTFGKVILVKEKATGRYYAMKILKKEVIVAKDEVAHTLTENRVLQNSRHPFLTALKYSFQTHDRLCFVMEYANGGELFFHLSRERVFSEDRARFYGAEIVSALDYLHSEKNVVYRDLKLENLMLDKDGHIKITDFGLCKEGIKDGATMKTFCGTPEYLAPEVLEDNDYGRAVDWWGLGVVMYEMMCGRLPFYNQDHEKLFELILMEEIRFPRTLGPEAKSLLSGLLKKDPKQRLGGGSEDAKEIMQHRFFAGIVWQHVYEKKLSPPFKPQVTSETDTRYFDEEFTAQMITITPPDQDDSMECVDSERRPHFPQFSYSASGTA
Sequence of Serine/threonine-protein kinase Nek6 (Homo sapiens) (Q9HC98 whole entry): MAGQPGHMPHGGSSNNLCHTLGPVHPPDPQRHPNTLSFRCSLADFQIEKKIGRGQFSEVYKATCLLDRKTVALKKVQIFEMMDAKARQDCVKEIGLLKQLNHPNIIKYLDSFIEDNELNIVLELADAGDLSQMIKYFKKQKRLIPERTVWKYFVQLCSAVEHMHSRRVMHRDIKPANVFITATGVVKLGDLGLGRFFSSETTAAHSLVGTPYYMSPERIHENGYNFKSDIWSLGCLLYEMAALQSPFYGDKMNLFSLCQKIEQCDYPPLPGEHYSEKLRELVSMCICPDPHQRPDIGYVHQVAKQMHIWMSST
Sequence of Serine/threonine-protein kinase 10 (Homo sapiens) (O94804 whole entry, looked up): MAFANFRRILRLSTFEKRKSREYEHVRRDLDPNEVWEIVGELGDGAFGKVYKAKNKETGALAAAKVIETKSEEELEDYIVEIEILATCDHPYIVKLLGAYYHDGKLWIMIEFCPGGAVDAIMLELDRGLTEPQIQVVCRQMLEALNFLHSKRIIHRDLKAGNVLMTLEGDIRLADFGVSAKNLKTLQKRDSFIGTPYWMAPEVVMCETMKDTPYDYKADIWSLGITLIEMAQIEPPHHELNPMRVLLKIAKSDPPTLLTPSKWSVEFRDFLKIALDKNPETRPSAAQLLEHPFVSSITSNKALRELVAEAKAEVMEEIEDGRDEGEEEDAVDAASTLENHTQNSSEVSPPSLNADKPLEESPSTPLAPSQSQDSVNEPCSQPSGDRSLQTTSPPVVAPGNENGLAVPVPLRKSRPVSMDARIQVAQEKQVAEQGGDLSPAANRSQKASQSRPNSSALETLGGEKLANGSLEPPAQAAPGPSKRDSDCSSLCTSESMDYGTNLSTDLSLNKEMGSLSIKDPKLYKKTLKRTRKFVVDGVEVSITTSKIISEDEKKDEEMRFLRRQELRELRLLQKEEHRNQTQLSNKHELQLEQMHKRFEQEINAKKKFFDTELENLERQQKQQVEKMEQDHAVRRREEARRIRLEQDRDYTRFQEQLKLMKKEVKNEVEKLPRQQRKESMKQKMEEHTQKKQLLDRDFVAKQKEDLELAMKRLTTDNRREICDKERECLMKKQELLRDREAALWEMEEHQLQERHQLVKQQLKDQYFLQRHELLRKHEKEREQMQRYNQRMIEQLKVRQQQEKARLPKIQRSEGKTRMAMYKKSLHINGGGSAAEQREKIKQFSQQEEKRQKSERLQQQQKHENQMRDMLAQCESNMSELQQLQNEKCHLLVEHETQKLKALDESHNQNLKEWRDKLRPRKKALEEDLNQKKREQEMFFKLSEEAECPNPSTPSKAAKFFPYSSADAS
Sequence of Ephrin type-A receptor 5 (Homo sapiens) (P54756 whole entry): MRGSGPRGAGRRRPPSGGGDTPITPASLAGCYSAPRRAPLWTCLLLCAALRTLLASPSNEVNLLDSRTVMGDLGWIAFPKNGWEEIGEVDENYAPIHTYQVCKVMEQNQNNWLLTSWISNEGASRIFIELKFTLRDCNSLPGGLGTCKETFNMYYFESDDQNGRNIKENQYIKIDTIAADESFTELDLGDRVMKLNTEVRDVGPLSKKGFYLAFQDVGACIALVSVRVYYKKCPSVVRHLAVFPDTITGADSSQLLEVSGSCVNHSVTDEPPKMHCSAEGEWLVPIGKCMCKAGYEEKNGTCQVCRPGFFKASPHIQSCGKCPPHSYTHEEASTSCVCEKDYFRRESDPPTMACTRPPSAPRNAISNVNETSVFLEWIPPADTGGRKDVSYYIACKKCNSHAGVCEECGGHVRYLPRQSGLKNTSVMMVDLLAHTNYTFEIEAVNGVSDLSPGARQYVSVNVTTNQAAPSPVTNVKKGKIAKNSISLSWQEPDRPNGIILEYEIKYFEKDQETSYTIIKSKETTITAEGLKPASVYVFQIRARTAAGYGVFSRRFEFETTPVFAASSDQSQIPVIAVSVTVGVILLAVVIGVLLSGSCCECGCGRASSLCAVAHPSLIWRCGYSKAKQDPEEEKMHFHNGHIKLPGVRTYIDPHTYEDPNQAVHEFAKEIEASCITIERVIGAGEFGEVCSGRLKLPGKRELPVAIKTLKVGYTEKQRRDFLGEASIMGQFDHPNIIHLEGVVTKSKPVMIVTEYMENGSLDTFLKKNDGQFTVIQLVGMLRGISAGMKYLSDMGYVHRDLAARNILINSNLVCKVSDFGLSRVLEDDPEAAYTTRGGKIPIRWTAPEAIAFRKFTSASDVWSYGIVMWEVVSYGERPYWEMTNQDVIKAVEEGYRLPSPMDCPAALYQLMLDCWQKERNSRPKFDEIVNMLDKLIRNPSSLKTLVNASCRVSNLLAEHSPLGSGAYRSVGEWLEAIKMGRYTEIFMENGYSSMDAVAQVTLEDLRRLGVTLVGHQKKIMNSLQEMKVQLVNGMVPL
Sequence of Death-associated protein kinase 2 (Homo sapiens) (Q9UIK4 whole entry, looked up): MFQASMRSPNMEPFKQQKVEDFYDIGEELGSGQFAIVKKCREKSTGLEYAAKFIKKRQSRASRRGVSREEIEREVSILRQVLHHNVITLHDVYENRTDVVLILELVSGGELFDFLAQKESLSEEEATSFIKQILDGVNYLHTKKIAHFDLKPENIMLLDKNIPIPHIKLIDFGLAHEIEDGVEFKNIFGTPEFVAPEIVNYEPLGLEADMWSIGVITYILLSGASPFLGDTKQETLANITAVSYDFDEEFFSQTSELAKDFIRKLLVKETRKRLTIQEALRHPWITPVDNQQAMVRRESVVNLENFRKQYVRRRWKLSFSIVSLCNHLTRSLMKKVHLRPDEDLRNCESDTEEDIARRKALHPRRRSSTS

- inhibition [1]: < 50%
- inhibition [2]: < 50%
- inhibition [3]: < 50%
- inhibition [4]: < 50%
- inhibition [5]: < 50%
- inhibition [6]: < 50%
- inhibition [7]: < 50%
- inhibition [8]: < 50%
- inhibition [9]: < 50%
- inhibition [10]: < 50%
- inhibition [11]: < 50%
- inhibition [13]: < 50%
- inhibition [14]: < 50%
- inhibition [15]: < 50%
- inhibition [16]: < 50%
- inhibition [17]: < 50%
- inhibition [18]: < 50%
- inhibition [19]: < 50%
- inhibition [20]: < 50%
- inhibition [21]: < 50%
- inhibition (Insulin receptor): < 50%
- inhibition [23]: < 50%
- inhibition [24]: < 50%
- inhibition [25]: < 50%
- inhibition [26]: < 50%
- inhibition [27]: 100%
- inhibition [28]: < 50%
- inhibition [29]: < 50%
- inhibition [30]: < 50%
- inhibition [31]: < 50%
- inhibition [32]: < 50%
- inhibition [33]: < 50%
- inhibition [34]: < 50%
- inhibition [36]: < 50%
- inhibition [37]: < 50%
- inhibition [38]: 89%
- inhibition [39]: < 50%
- inhibition [40]: < 50%
- IC50 (HCT-116): 3.9 µM
- IC90 (HCT-116): 6.1 µM
- inhibition [41]: 87%
SMILES: CN1CCN(c2ccc(Nc3nc(N)c(C(=O)c4ccc5c(c4)OCCO5)s3)cc2)CC1
- inhibition [12]: < 50%
- inhibition [22]: < 50%
- inhibition [35]: < 50%
